Series [1] relates to Plasmodium berghei. Kind of series: In vivo antiplasmodial activity against Plasmodium berghei infected mouse model assessed as parasitemia suppression in blood at 10 mg/kg, po treated 4 times measured at 96 hrs post infection by fluorescence-activated cell sorting (FACS) analysis. The series is classed as functional.
The test system of series [2] is Plasmodium falciparum. Kind of series: Antimalarial activity against chloroquine, sulfadoxine, and pyrimethamine-resistant Plasmodium falciparum Dd2 infected in erythrocytes measured after 3 days by HRP2-ELISA analysis. The format is functional, organism-based. Conditions: Dd2, Erythrocyte, 72 h. Background: ELISA stands for enzyme-linked immunosorbent assay.
A further series has as its system Hemozoin. Kind of series: Inhibition of beta-hematin formation assessed as formation of bis-pyridyl heme complex incubated for 4 to 5 hrs by Nonidet-40 based plate reader assay.
Series [3] in a line: Selectivity index, ratio of IC50 for antimalarial activity against Plasmodium falciparum 3D7 to IC50 for cytotoxicity against human HepG2 cells. The conditions noted are these: HepG2 cells and Plasmodium falciparum 3D7.
Series [4] deals with Plasmodium berghei. Kind of series: In vivo antiplasmodial activity against Plasmodium berghei infected mouse model assessed as mean survival time at 30 mg/kg, po treated 4 times measured at 96 hrs post infection by fluorescence-activated cell sorting (FACS) analysis (reference value: 4 days). The format is functional.
Series [5] is described as follows: Selectivity index, ratio of IC50 for antimalarial activity against Plasmodium falciparum 3D7 to IC50 for cytotoxicity against human HEK293 cells. Conditions: HEK293 cells and Plasmodium falciparum 3D7.
Series [6] relates to Plasmodium falciparum. Kind of series: Antimalarial activity against chloroquine, sulfadoxine, and pyrimethamine-resistant Plasmodium falciparum Dd2 infected in erythrocyte assessed as reduction in number of viable parasites at 10 times IC50 concentration treated for 120 hrs followed by allowed to recover in drug-free medium for 28 days by HRP2-ELISA analysis. The format is functional, organism-based.

Series [7] can be described thus: Cytotoxicity against human HepG2 cells assessed as cell viability measured after 24 hrs by neutral red assay. The series is classed as toxicity, cell-based.
The subject of series [8] is Plasmodium berghei. Kind of series: In vivo antiplasmodial activity against Plasmodium berghei infected mouse model assessed as mean survival time at 50 mg/kg, po treated 4 times measured at 96 hrs post infection by fluorescence-activated cell sorting (FACS) analysis (reference value: 4 days). The format is functional.
The subject of series [9] is Plasmodium berghei. The series can be described thus: In vivo antiplasmodial activity against Plasmodium berghei infected mouse model assessed as mean survival time at 10 mg/kg, po treated 4 times measured at 96 hrs post infection by fluorescence-activated cell sorting (FACS) analysis (reference value: 4 days). The format is functional.
Series [10] concerns Plasmodium falciparum. Kind of series: Antimalarial activity against chloroquine-sensitive Plasmodium falciparum 3D7 infected in erythrocytes measured after 3 days by HRP2-ELISA analysis. The format is functional, organism-based. The conditions noted are these: 3D7, Erythrocyte, 72 h.
Series [11] in a line: Selectivity index, ratio of IC50 for antimalarial activity against Plasmodium falciparum 3D7 to IC50 for cytotoxicity against human HeLa cells. Conditions: HeLa cells and Plasmodium falciparum 3D7.
The subject of series [12] is Plasmodium falciparum. Kind of series: Antimalarial activity against chloroquine, sulfadoxine, and pyrimethamine-resistant Plasmodium falciparum Dd2 infected in erythrocyte assessed as reduction in number of viable parasites at 10 times IC50 concentration treated for 72 hrs followed by allowed to recover in drug-free medium for 28 days by HRP2-ELISA analysis. The series is classed as functional, organism-based.

Series [13] has as its system Plasmodium berghei. Kind of series: In vivo antiplasmodial activity against Plasmodium berghei infected mouse model assessed as parasitemia suppression in blood at 50 mg/kg, po treated 4 times measured at 96 hrs post infection by fluorescence-activated cell sorting (FACS) analysis. The series is classed as functional.
The subject of series [14] is Plasmodium berghei. The series can be described thus: In vivo antiplasmodial activity against Plasmodium berghei infected mouse model assessed as parasitemia suppression in blood at 3 mg/kg, po treated 4 times measured at 96 hrs post infection by fluorescence-activated cell sorting (FACS) analysis. The format is functional.
For series [15], the system named is Plasmodium berghei. Kind of series: In vivo antiplasmodial activity against Plasmodium berghei infected mouse model assessed as parasitemia suppression in blood at 30 mg/kg, po treated 4 times measured at 96 hrs post infection by fluorescence-activated cell sorting (FACS) analysis. The format is functional.
A short description of series [16]: Metabolic stability in human liver microsomes assessed as intrinsic clearance at 50 ug/ml measured up to 60 mins. The format is ADME, Microsome. Conditions: dose 50 µg/ml; for microsomal CLint at 50 ug/ml: liver microsomes, read-out: CLH. Put shortly: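 Pooled human liver microsomes (150 donors) in 0.1 M potassium phosphate buffer pH 7.4, cosolvent method, analyte at 1 μM final; reactions stopped with ice-cold acetonitrile at 0, 15, 30, 45, 60 min; LC–MS/MS. Clint from ke (negative slope of ln peak-area ratio vs time) via t1/2 = ln2/ke; triplicate; no-cofactor negative control and blank run.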
(Liver microsomes are a subcellular fraction often used to study metabolism.)

Series [17] has as its system Plasmodium falciparum. The series can be described thus: Antimalarial activity against Plasmodium falciparum K1 infected in human erythrocytes assessed as inhibition of parasite growth measured after 48 hrs incubation by [3H]hypoxanthine incorporation assay. The series is classed as functional, organism-based. The conditions noted are these: K1, Erythrocyte.
In series [18] the test system is Plasmodium falciparum. Kind of series: Antimalarial activity against chloroquine, sulfadoxine, and pyrimethamine-resistant Plasmodium falciparum Dd2 infected in erythrocyte assessed as reduction in number of viable parasites at 10 times IC50 concentration treated for 24 hrs followed by allowed to recover in drug-free medium for 28 days by HRP2-ELISA analysis. The format is functional, organism-based.

Series [19] concerns Plasmodium berghei. The series can be described thus: In vivo antiplasmodial activity against Plasmodium berghei infected mouse model assessed as curation rate at 10 mg/kg, po treated 4 times measured at 96 hrs post infection by fluorescence-activated cell sorting (FACS) analysis. The series is classed as functional.
The subject of series [20] is Plasmodium falciparum. Kind of series: Antimalarial activity against Plasmodium falciparum NF54 infected in human erythrocytes assessed as inhibition of parasite growth measured after 48 hrs incubation by [3H]hypoxanthine incorporation assay. The format is functional, organism-based. Conditions: NF54, Erythrocyte.
Series [21] concerns Plasmodium falciparum. The series can be described thus: Antimalarial activity against multidrug-resistant Plasmodium falciparum TM90C2b harboring pfcrt, pfmdr1, pfdhfr, pfdhps and pfcytb-Q0 mutated loci assessed as inhibition of parasite growth incubated for 48 hrs by [3H]hypoxanthine incorporation assay. The series is classed as functional, organism-based.
The next series has as its system Plasmodium knowlesi. Kind of series: Antiplasmodial activity against Plasmodium Knowlesi inhibition of parasite growth measured after 48 hrs incubation by Sybr-green assay. The format is functional, organism-based.
The subject of series [22] is Plasmodium falciparum. The series can be described thus: Antimalarial activity against multidrug-resistant Plasmodium falciparum RF12 (PH-1263-C) harboring pfcrt, pfmdr1, pfdhfr, pfdhps and pfK13 plasmepsin II mutated loci assessed as inhibition of parasite growth incubated for 48 hrs by [3H]hypoxanthine incorporation assay. The series is classed as functional, organism-based.

A short description of series [23]: Cytotoxicity against human HeLa cells assessed as cell viability measured after 24 hrs by neutral red assay. The series is classed as toxicity, cell-based.
Series [24] has as its system Plasmodium falciparum. The series can be described thus: Antimalarial activity against multidrug-resistant Plasmodium falciparum Dd2 harboring pfcrt, pfmdr1, pfdhfr, pfdhps mutated loci assessed as inhibition of parasite growth incubated for 48 hrs by [3H]hypoxanthine incorporation assay. The format is functional, organism-based.
The test system of series [25] is Plasmodium berghei. Kind of series: In vivo antiplasmodial activity against Plasmodium berghei infected mouse model assessed as curation rate at 30 mg/kg, po treated 4 times measured at 96 hrs post infection by fluorescence-activated cell sorting (FACS) analysis. The format is functional.
Series [26] can be described thus: Cytotoxicity against human HEK293 cells assessed as cell viability measured after 24 hrs by neutral red assay. The format is toxicity, cell-based.
For series [27], the system named is Plasmodium falciparum. Kind of series: Induction of resistance development in Plasmodium falciparum Dd2 Pol delta at 2 x 10^7 initial inoculum per flask measured by growth inhibition assay. The series is classed as functional, organism-based. In outline:
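Recrudescent Dd2-Polδ parasites from DSM265 selection, compared with the parent line in the growth inhibition assay to measure the IC50 shift.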

Series [28] deals with Plasmodium falciparum. The series can be described thus: Induction of resistance development in Plasmodium falciparum Dd2 Pol delta at 2 x 10^7 initial inoculum per flask by single-step selection assay. The series is classed as functional, organism-based.
Series [29] has as its system Plasmodium falciparum. The series can be described thus: Induction of resistance development in Plasmodium falciparum Dd2 Pol delta at 2 x 10^7 initial inoculum per flask measured on day 16 by single-step selection assay. The series is classed as functional, organism-based.
The nature of series [30]: Plasma protein binding in plasma (unknown origin) at 25 ng/ml measured after 24 hrs by dilution method. The series is classed as ADME, cell-free. Put shortly:
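Equilibrium dialysis with donor plasma diluted 1:10 or 1:20 in 0.9% saline, spiked at 25 ng/mL, against 0.9% saline acceptor for 24 h at 37 °C. Concentrations by LC–MS/MS against diluted-plasma calibration curves; unbound fraction (acceptor/donor) back-calculated to undiluted plasma; triplicate; itraconazole reference.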

Series [31] in a line: Plasma protein binding in plasma (unknown origin) at 25 ng/ml measured after 24 hrs by standard equilibrium dialysis assay. The format is ADME, cell-free. Conditions: read-out: PPB (converted). Put shortly:
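Standard equilibrium dialysis (6 kDa regenerated cellulose membrane): donor plasma spiked at 25 ng/mL, acceptor 0.9% saline, 24 h at 37 °C. Acetonitrile precipitation of plasma, methanol added to acceptor; LC–MS/MS with calibration curves in each medium; fraction bound corrected for volume shift; triplicate; itraconazole reference.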
In general terms: Equilibrium dialysis compares concentrations on both sides of a semipermeable membrane.

Usually IC50 stands for the midpoint of a concentration-inhibition curve.

The source made the active and inactive calls. No cut-off for these calls is given here.

Consider `COc1ccc(/N=C(\N)CC(O)c2cc3c(F)cc(F)cc3c3cc(C(F)(F)F)ccc23)cc1` (stereo unspecified), for which the Activity in the series on Plasmodium berghei [1] is listed as 99.9%; with Plasmodium berghei [13] it was 99.8%; in the series on Plasmodium berghei [14], 0%; with Plasmodium berghei [15], 99.9%; in the series with Plasmodium falciparum [18], “Active; Compound Exhibited Fast-Acting Than Dihydroartemisinin”; in the series on Plasmodium berghei [19] it was 0%. In addition, the IC50 in the series with Plasmodium falciparum [2] worked out at 0.012 µM; in the series on Hemozoin it was 8.4 µM; with Plasmodium falciparum [10] it was 0.005 µM; with Plasmodium falciparum [17], 0.006 µM; in the series with Plasmodium falciparum [20], 0.016 µM. For the same compound, the selectivity ratio in [3] is 860; in series [5], 7360; in [11] it was 9220. Further, the MSD stood at 28 days in the series with Plasmodium berghei [4], 27 days in the series with Plasmodium berghei [8] and 17 days with Plasmodium berghei [9]. For the same compound, the result in the series with Plasmodium falciparum [6] and in the series on Plasmodium falciparum [12] was Active. Besides, the IC50 at 24 h in [7] is 4.2 µM. In addition, in [16] (microsomes, 1 h), the CLint worked out at 13.6 µL/min/mg.

As to `O=C1C(O)=C([C@H]2CC[C@H](c3ccc(Cl)cc3)CC2)C(=O)c2ccccc21`, the Activity result with Plasmodium falciparum [6] was “Active; Compound Exhibited Slower Acting”.

Take `CCCCN(CCCC)CC(O)c1cc(Cl)cc2c1-c1ccc(Cl)cc1/C2=C/c1ccc(Cl)cc1` (stereo unspecified) [LUMEFANTRINE]: the IC50 in the series on Plasmodium falciparum [2] worked out at 0.002 µM; with Plasmodium falciparum [10], 0.006 µM; in the series on Plasmodium falciparum [17], 0.001 µM; in the series with Plasmodium falciparum [20], 0.005 µM. For the same compound, in series [3], the selectivity ratio is > 20. The MSD in the series on Plasmodium berghei [4] was >30 days. Further, in series [7], the 50% inhibitory concentration (IC50) at 24 h is > 20 µM. Besides, in the series with Plasmodium berghei [15], the Activity is given as 99.8%.

As to `CCN(CC)CCCC(C)Nc1ccnc2cc(Cl)ccc12` (stereo unspecified) [CHLOROQUINE], the IC50 worked out at 0.013 µM with Plasmodium falciparum [21], 0.016 µM in the series with Plasmodium knowlesi, 0.004 µM with Plasmodium falciparum [22] and 0.015 µM in the series on Plasmodium falciparum [24]. Moreover, the MSD in the series on Plasmodium berghei [4] came to 21 days. The IC50 at 24 h in series [23] and in series [26] was > 1000 µM in each case. The figures for the Activity in the series with Plasmodium berghei [15] and with Plasmodium berghei [25] were 99.9% and 0%, respectively. For the same compound, the microsomal CLint at 50 ug/ml in series [16] was < 7 µL/min/mg.

As to `Cc1cc(Nc2ccc(S(F)(F)(F)(F)F)cc2)n2nc(C(C)(F)F)nc2n1` [DSM-265], the 50% inhibitory concentration (IC50) stood at 0.232 µM with Plasmodium falciparum [27] and 0.0102 µM in the series on Plasmodium falciparum [28]. The Activity entry with Plasmodium falciparum [29] was “Not active; Recrudescence Of Parasite Observed”.

For the compound `CCc1nc(N)nc(N)c1-c1ccc(Cl)cc1`, the Activity result in the series on Plasmodium falciparum [12] is listed as “Active; Compound Exhibited Slower Acting”.

Consider `C[C@@H]1CC[C@H]2[C@@H](C)C(=O)O[C@@H]3O[C@@]4(C)CC[C@@H]1[C@]32OO4` [ARTEMISININ], for which, in the series with Plasmodium berghei [4], the MSD turned out to be 9 days. For the same compound, the Activity in the series with Plasmodium berghei [15] was found to be 99%; with Plasmodium berghei [25] it was 0%.

As to `CCC(C)n1ncn(-c2ccc(N3CCN(c4ccc(OCC5COC(Cn6cncn6)(c6ccc(Cl)cc6Cl)O5)cc4)CC3)cc2)c1=O` (stereo unspecified) [ITRACONAZOLE], the fraction unbound at 24 h, 25 ng/ml was 0.004 in series [30] and 0.016 in series [31].

For `CCCCN(CCCC)CCC(O)c1cc2c(Cl)cc(Cl)cc2c2cc(C(F)(F)F)ccc12` (stereo unspecified) [HALOFANTRINE], in the series with Hemozoin, the IC50 was 13.4 µM. Besides, in series [16], the microsomal CLint at 50 ug/ml is 26.9 µL/min/mg.

For the origin of these results see ChEMBL document CHEMBL6087468, “TKK130 is a 3-Hydroxy-Propanamidine (HPA) with Potent Antimalarial In Vivo Activity and a High Barrier to Resistance” (J Med Chem, 2025).
